This is an account of results in ChEMBL document CHEMBL4837210 (Eur J Med Chem, 2021).

Calls of active or inactive are those of the source. The rule behind the calls is not given here. A value given as a limit tells only on which side of the number the result lay.

Assay [1] relates to Streptococcus pyogenes. In words: Antibacterial activity against erythromycin-resistant Streptococcus pyogenes 2 assessed as bacterial growth inhibition incubated for 24 hrs by CLSI protocol based broth microdilution method. It is filed as functional. (In general: In broth dilution the organism is exposed to a series of concentrations in liquid medium.)
Assay [2] has as its system Bacillus pumilus. The experiment in a line: Induction of morphological changes in Bacillus pumilus CMCC 63202 assessed as alteration in length measured at 0.5 times MIC after 18 hrs by Phase contrast light microscope analysis (reference value: 1.2 to 3 micrometer). It is filed as functional.
Assay [3] relates to Staphylococcus aureus. The experiment in a line: In vivo antibacterial activity against […] Staphylococcus aureus ATCC 25923 infected in Kunming mouse assessed as reduction in viable bacterial cells at 5 mg/kg, administered 1 hr post bacterial infection and measured after 1 hr post compound treatment. It is filed as functional, organism-based. Put shortly: (§1)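 Kunming mice (~25 g, 6 per group) infected intravenously with 6 × 10⁷ CFU S. aureus ATCC25923 in 0.2 mL saline. About 1 h later, 1, 5 or 25 mg/kg was given intraperitoneally in 0.5 mL vehicle, with linezolid as reference. Orbital blood (100 µL) was taken before and 1 h after treatment, spread on MH agar and counted after 24 h.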

Another assay deals with Escherichia coli. In words: Antibacterial activity against penicillin-susceptible Escherichia coli ATCC 25922 assessed as inhibition of bacterial growth measured by broth microdilution method. The settings on record: time 24 hrs. It is filed as functional. Put shortly:
(§2)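 Broth microdilution in Mueller Hinton broth. A 0.5 McFarland suspension was diluted tenfold, giving an inoculum of 1.5 × 10⁷ cfu/mL. This was added to 2-fold serial compound dilutions from […]. Plates were incubated aerobically at 37 °C for 24 h. MIC was the lowest concentration with no visible turbidity.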

In assay [4] the test system is Staphylococcus aureus. In words: Antibacterial activity against Staphylococcus aureus ATCC 25923 assessed as reduction in bacterial growth measured after 18 passages by resistance development assay relative to control. It counts as functional. The settings on record: time 24 hrs. A digest of the protocol: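 Serial-passage resistance test with S. aureus ATCC25923. Cells from wells at 0.5× MIC made the next inoculum (~10⁷ CFU/mL), and the MIC was redetermined after 24 h at 37 °C.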

For assay [5], the system named is Staphylococcus aureus. In words: Bactericidal activity against methicillin-resistant Staphylococcus aureus ATCC 43300 measured after 24 hrs by CLSI protocol based method. It counts as functional. A digest of the protocol: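 MBC after broth microdilution. After 24 h, aliquots from clear wells were plated on tryptic soy agar and incubated aerobically 24 h at 37 °C. MBC was the lowest concentration giving no colonies.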

Assay [6] deals with Staphylococcus aureus. In words: Antibacterial activity against erythromycin-susceptible Staphylococcus aureus ATCC 25923 assessed as bacterial growth inhibition incubated for 24 hrs by CLSI protocol based broth microdilution method. It counts as functional.
The subject of assay [7] is Staphylococcus aureus. In words: In vivo antibacterial activity against […] Staphylococcus aureus ATCC 25923 infected in Kunming mouse assessed as reduction in bacterial load at 25 mg/kg, ip administered 1 hr post bacterial infection and measured after 1 hr post compound treatment. It counts as functional, organism-based. A digest of the protocol: as §1

The test system of assay [8] is Staphylococcus epidermidis. In words: Antibacterial activity against penicillin-resistant Staphylococcus epidermidis assessed as inhibition of bacterial growth measured by broth microdilution method. It is filed as functional. The note with it: time 24 hrs.
Assay [9] deals with Bacillus subtilis. The experiment in a line: Antibacterial activity against penicillin-susceptible Bacillus subtilis ATCC 9372 assessed as bacterial growth inhibition incubated for 24 hrs by CLSI protocol based broth microdilution method. It counts as functional.
Assay [10] relates to Bacillus pumilus. In words: Antibacterial activity against penicillin-susceptible Bacillus pumilus CMCC 63202 assessed as bacterial growth inhibition by broth dilution method. It counts as functional. The note with it: time 24 hrs. A digest of the protocol:
as §2

Assay [11] concerns Bacillus subtilis. In words: Bactericidal activity against penicillin-susceptible Bacillus subtilis ATCC 9372 measured after 24 hrs by CLSI protocol based method. It is filed as functional. Put shortly: (§3)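 MBC followed on from the 24 h broth microdilution MIC plates. Aliquots from clear wells were spread on tryptic soy agar and incubated aerobically at 37 °C for 24 h. MBC was the minimum concentration giving no colonies.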

The subject of assay [12] is Staphylococcus aureus. In words: Bactericidal activity against […] Staphylococcus aureus ATCC 25923 assessed as reduction in colony forming unit at 0.5 times MIC by time kill assay. It counts as functional, organism-based. Put shortly: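 Samples at 0, 3, 6, 9, 12 and 24 h were serially diluted in MH broth and plated on tryptic soy agar. CFU/mL from colony counts after 24 h at 37 °C.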

Assay [13] deals with T1, Cell division protein FtsZ (Bacillus subtilis) (UniProt A5Z1V5).
T1 sequence (whole entry): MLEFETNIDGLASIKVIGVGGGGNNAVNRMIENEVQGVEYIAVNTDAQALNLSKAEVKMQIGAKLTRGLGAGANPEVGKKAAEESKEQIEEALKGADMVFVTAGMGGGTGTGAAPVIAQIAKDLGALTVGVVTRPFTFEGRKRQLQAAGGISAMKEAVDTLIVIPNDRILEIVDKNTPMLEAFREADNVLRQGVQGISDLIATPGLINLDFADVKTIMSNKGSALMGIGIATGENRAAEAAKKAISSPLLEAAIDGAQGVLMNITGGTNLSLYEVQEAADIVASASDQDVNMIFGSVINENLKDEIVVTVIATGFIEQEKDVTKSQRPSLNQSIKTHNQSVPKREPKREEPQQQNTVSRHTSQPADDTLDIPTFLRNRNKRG
The experiment in a line: Induction of Bacillus subtilis FtsZ polymerization assessed as formation of bundling of FtsZ protofilaments at 10 ug/ml after 20 mins by transmission electron microscopic analysis. The settings on record: dose 10.0 µg/ml. Put shortly:
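B. subtilis FtsZ was incubated with or without compound for 20 min in Tris pH 7.4 polymerization buffer (KCl, MgCl₂, Triton X-100, GTP). Samples were applied to glow-discharged Formvar carbon-coated copper grids for 10 min, negatively stained with 1% phosphotungstic acid for 1 min, air-dried and imaged by TEM.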

The subject of assay [14] is Streptococcus pyogenes. In words: Antibacterial activity against erythromycin-susceptible Streptococcus pyogenes clinical isolate 1 assessed as bacterial growth inhibition incubated for 24 hrs by CLSI protocol based broth microdilution method. It counts as functional.
Assay [15] has as its system Bacillus pumilus. The experiment in a line: Bactericidal activity against penicillin-susceptible Bacillus pumilus CMCC 63202 measured after 24 hrs by CLSI protocol based method. It is filed as functional. Put shortly:
as §3

A further assay relates to Enterococcus faecium. In words: Antibacterial activity against vancomycin-resistant Enterococcus faecium ATCC 51559 assessed as bacterial growth inhibition incubated for 24 hrs by CLSI protocol based broth microdilution method. The settings on record: ATCC 51559, 24 h.
For assay [16], the system named is Staphylococcus epidermidis. The experiment in a line: Ratio of MBC to MIC against penicillin-resistant Staphylococcus epidermidis. It counts as functional. A digest of the protocol: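 MBC/MIC ratio from the broth microdilution MIC (24 h, 37 °C, MH broth) and the MBC (clear wells subcultured on tryptic soy agar, 24 h). A ratio ≤4 is read as bactericidal per CLSI.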

The target of assay [17] is T1, Cell division protein FtsZ (Bacillus subtilis). The experiment in a line: Induction of Bacillus subtilis FtsZ polymerization by fluorescence spectrophotometry. The note with it: dose 2.5-10 µg/ml, time 800.0 sec. Put shortly:
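Light scattering of B. subtilis FtsZ in 20 mM Tris pH 7.4 with 20 mM KCl, 5 mM MgCl₂ and 0.01% Triton X-100. Protein was preincubated in a cuvette with vehicle (2% DMSO) or compound. GTP was added last (2 mM final), and scattering at excitation 411 nm / emission 430 nm was followed for 800 s.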

The subject of the next assay is Pseudomonas aeruginosa. In words: Inhibition of biofilm formation in Pseudomonas aeruginosa ATCC 27853 at 64 ug/ml incubated for 18 hrs by crystal violet staining based method. It is filed as functional, organism-based. The settings on record: dose 64.0 µg/ml. Put shortly:
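P. aeruginosa ATCC27853 was grown overnight in MH medium, washed and diluted to OD₆₂₀ 0.05, grown to mid-log (OD₆₂₀ 0.3–0.5), then rediluted to 0.05. Cultures were grown statically with compound at 37 °C for 18 h. Wells were washed with PBS, fixed in methanol for 15 min and stained with 0.1% crystal violet for 30 min. Stain was solubilized in 1% SDS and read at A540, in triplicate.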

On to `C[n+]1c2ccccc2c(/C=C/c2ccc(C(C)(C)C)cc2)c2ccccc21.[I-]`, for which the MIC – broadly, the least concentration at which growth counts as inhibited – in the assay with Streptococcus pyogenes [1] is 0.25 µg/mL; in the assay on Escherichia coli, above 64 µg/mL; in the assay with Staphylococcus aureus [6], 0.5 µg/mL; in [8], 1 µg/mL; in the assay with Bacillus subtilis [9], 0.25 µg/mL; in the assay with Bacillus pumilus [10], 0.5 µg/mL. Further, the MIC in the assay on Streptococcus pyogenes [14] is below 0.125 µg/mL; in the assay with Enterococcus faecium, 2 µg/mL. The Activity in the assay on Bacillus pumilus [2] was 20 um; in [17] it was “Dose-Dependent Effect”. Further, the outcome (in the assay on Staphylococcus aureus [3]; in the assay on Staphylococcus aureus [7]; in assay [13]) was Active. Also, the fold change (FC) with Staphylococcus aureus [4] worked out at 2. Also, the results for the MBC with Staphylococcus aureus [5], in the assay with Bacillus subtilis [11] and against Bacillus pumilus [15] were 4 µg/mL, 0.5 µg/mL and 2 µg/mL, respectively. For the same compound, in the assay with Staphylococcus aureus [12], the MIC result is “inactive”. Moreover, the Ratio in assay [16] was found to be 1. Further, the inhibition entry in the assay with Pseudomonas aeruginosa was “inactive”.
